PfM18AAP inh: PfM18AAP inhibitors, malaria aminopeptidase, primary screen, biochemical, QFRET, recombinant enzyme. M18 aspartyl aminopeptidase (Plasmodium falciparum 3D7). H-Glu-NHMec fluorogenic cleavage. inhibition, % at 7.35 µM. actives 1.2% (n = 290,000);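 active means inhibition above the campaign mean inhibition over all tested compounds plus 3 SD, cut at about 28% in these data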
SENP1 inh: human SENP1 catalytic domain inhibitors, primary screen, biochemical, FRET, uHTS; actives 0.21% (n = 360,000); recombinant SENP1 catalytic domain, CyPet-SUMO1-YPet FRET cleavage; inhibition, % at 10 µM;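 active means inhibition at least 30% at 10 µM, raw YFP signal under a set limit, fluorescence ratio 0.5 to 1.5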
Target sequence (Q9P0U3 419-644 limits assumed): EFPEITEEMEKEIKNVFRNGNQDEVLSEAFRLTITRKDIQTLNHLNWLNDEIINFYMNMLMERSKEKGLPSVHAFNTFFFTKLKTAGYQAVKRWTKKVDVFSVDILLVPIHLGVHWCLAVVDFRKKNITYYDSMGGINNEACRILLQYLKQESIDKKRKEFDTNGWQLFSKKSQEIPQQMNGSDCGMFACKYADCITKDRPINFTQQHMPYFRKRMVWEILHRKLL
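system = hSENP1 catalytic domain, recombinant | reagent = SFCypet-SUMO1-SFYpet substrate at 25 nM | doses = one dose per compound, 10 µM, 0.5% DMSO | incubation = enzyme reaction for 50 min at room temperature, dark | measured by = FRET, CFP and YFP emission | controls = no-enzyme low, enzyme-DMSO high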
HDAC3 inh: HDAC3 deacetylase inhibitors, primary screen, biochemical, fluorescence, cell-free homogeneous; actives 0.15% (n = 320,000); inhibition, % at 8.3 µM; Histone deacetylase 3 (Homo sapiens), O15379; AID 2718, 2010; recombinant HDAC3, fluorogenic peptide/trypsin coupled; in the data active means inhibition above about 26%, passing the limit was not always enough
Target sequence (O15379 whole entry, looked up): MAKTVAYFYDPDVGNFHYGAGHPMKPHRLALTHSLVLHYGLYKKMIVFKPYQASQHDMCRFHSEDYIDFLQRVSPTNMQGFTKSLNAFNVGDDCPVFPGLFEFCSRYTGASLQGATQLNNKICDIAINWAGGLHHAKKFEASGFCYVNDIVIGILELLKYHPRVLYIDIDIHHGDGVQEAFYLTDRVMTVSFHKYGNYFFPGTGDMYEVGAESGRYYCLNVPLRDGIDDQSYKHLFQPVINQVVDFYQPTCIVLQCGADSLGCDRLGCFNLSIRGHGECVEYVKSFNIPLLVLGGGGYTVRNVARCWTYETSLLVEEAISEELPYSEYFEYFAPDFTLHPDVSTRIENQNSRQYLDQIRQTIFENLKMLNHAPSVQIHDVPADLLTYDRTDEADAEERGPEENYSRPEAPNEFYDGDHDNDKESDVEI
CTSL1 counter: Fasciola hepatica cathepsin L1 inhibitors, primary screen, counter-screen for PFM18AAP inhibitor project, biochemical, QFRET, fluorogenic peptide substrate | recombinant F. hepatica cathepsin L1, Z-Leu-Arg-MCA fluorescence | inhibition, % at 5.96 µM | actives 0.49% (n = 300,000) | AID 1906, 2009;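 active means inhibition above the mean of all tested compounds plus 3 SD, set per screening campaign, cut at about 17% in these data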
FXN GAA850 act: FXN promoter activators, primary screen, cell-based, luciferase luminescence, HEK293 lucGAA850. HEK293 lucGAA850 FXN promoter luciferase reporter, 24 h; percent of 10 µM SAHA response. activation, % at 6 µM. actives 0.56% (n = 360,000);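 active means activation above the average of all compounds screened plus 3 SD, cutoff fixed separately per campaign, cut at about 7.5% in these data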
AHR act: AHR activators, primary screen, cell-based, luminescence, luciferase reporter, human. AHR-responsive luciferase reporter cells. activation, % at 5 µM. actives 2.5% (n = 320,000); in the data active means activation above about 47%
AHR act confirm: AHR activators, confirmation, cell-based, luminescence, luciferase reporter, human; human cells, AHR-responsive luciferase reporter; activation, % at 9 µM; actives 87% (n = 2,300); AID 2845, 2010; shares compounds with AHR act; in the data active means activation above about 49%;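 further: HepG2 hepatoma cells carrying a DRE-driven firefly luciferase reporter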
PXR counter: human PXR activators, counter-screen for AHR activator project, cell-based, luciferase luminescence | activation, % at 11.6 µM | shares compounds with AHR act | cell-based PXR reporter | actives 88% (n = 2,300); in the data active means activation above about 11%;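 further: human hepatoma DPX-2 cells expressing full-length human PXR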
Each line names hits and unclear results; the compound was inactive in the other large screens (follow-up assays come after a bar, where shown). Most compounds without a hit are left out; they make up all but 4.2% or so of the library.

Cn1c(SCC(=O)NCC2CCCO2)nc2c(c1=O)SCC2 (centres undefined)	none
O=C(NN=C1CCC(c2ccccc2)CC1)c1ccccc1-n1cccc1 (centres undefined)	AHR act 117 (no result: HDAC3 inh) | AHR act confirm inactive | PXR counter inactive
COc1ccc(C)cc1Nc1nc(-c2c[nH]c3ccccc23)cs1	AHR act 89 | AHR act confirm 64 | PXR counter 17
O=C(Nc1ccc(Cl)cc1)c1ccc2nsnc2c1	AHR act 85 | AHR act confirm 143 | PXR counter 12
Nc1c(C2CCCCC2)c(=O)on1C(=O)c1ccccc1	none (no result: PfM18AAP inh, HDAC3 inh, CTSL1 counter, AHR act)
O=c1oc(-c2ccc(O)c(O)c2)cc2cc(O)cc(O)c12	none (no result: PfM18AAP inh, HDAC3 inh, CTSL1 counter)
O=C(Cn1c(NCCCO)nc2ccccc21)c1ccc(Cl)cc1Cl	AHR act 120.3 | AHR act confirm 121.9 | PXR counter 20.2
O=C(Nc1nc2c(F)c(F)c(F)cc2s1)c1ccco1	none
CCCc1nc(NCc2ccncc2)c2nnn(Cc3ccccc3F)c2n1	AHR act 80.8 | AHR act confirm 60.8 | PXR counter 115.5
CCOC(=O)Cc1csc(NC(=O)c2ccc(Br)s2)n1	none (no result: SENP1 inh, FXN GAA850 act)
CC(C)(C)c1ccc(S(=O)(=O)NC(=O)C2(C)CCN2C(=O)C2(c3ccc(Cl)cc3)CC2)cc1 (centres undefined)	none (no result: PfM18AAP inh, HDAC3 inh, CTSL1 counter, AHR act)
CCn1c(=O)c([N+](=O)[O-])c(NCCCn2ccnc2)c2ccccc21	AHR act 101 | AHR act confirm 93 | PXR counter 52
Cc1ccc(OCC(=O)NCc2cccs2)c([N+](=O)[O-])n1	AHR act 105 | AHR act confirm inactive | PXR counter 12
COc1ccc(-c2cnc3ccccc3n2)cc1NC(=O)CNC(=O)c1ccccc1	AHR act 117.2 | AHR act confirm inactive | PXR counter 42.3
CCn1nc(C)c(CN2CCc3c([nH]c4ccccc34)C2c2ccc(F)c(OC)c2)c1C (centres undefined)	none
CC(C)(C)C(=O)CSc1nc2ncc(Br)cc2[nH]1	AHR act 84 | AHR act confirm 57 | PXR counter 125
COC[C@H]1CCCN1c1ccc2c(c1)O[C@@H](COCc1ccccc1)CN([C@H](C)c1ccccc1)S2(=O)=O	none (no result: PfM18AAP inh, HDAC3 inh, CTSL1 counter, FXN GAA850 act, AHR act)
CCn1c(N)c(C(=O)Nc2ccccc2C(=O)OC)sc1=S	none
O=C(/C=C/Nc1ccc(F)cc1F)c1cccs1	AHR act 86.5 | AHR act confirm 108.1 | PXR counter 86.1
Cc1occc1C(=O)N/N=C/c1c[nH]c2ccccc12	AHR act 123 | AHR act confirm 112 | PXR counter 23
COc1cc(NC(=O)c2ccccc2)c(OC)cc1NC(=O)CN1CCCCC1	AHR act 83 | AHR act confirm 96 | PXR counter 23
Cc1ccc(C)c(C(=O)O/N=C(\N)c2ccc(Br)cc2)c1	AHR act 95 | AHR act confirm 118 | PXR counter 15
O=c1c(/C=N/O)coc2ccc3ccccc3c12	AHR act 84 | AHR act confirm inactive | PXR counter inactive
CC(=O)c1c(C)[nH]c(C(=O)NCCC2=CCCCC2)c1C	AHR act 146 | AHR act confirm 110 | PXR counter 70
CCOc1cc2nc(-c3ccc(OC)c(OC)c3)nc(N3CCOCC3)c2cc1OC	none (no result: SENP1 inh, FXN GAA850 act)
O=C(Nc1ccc(Cl)cn1)c1cc2ccccc2o1	AHR act 110 | AHR act confirm 72 | PXR counter inactive
CCN1CCN(c2nnc(-c3ccccc3)c3ccccc23)CC1	none
Cc1cccc(-c2cnc(C(O)Cc3ccccc3)[nH]2)c1 (centres undefined)	none (no result: PfM18AAP inh, HDAC3 inh, CTSL1 counter, AHR act)
COc1cc(C2Nc3ccccc3C(=O)N2c2ccc(Cl)cc2)c(Cl)cc1OCC(=O)O (centres undefined)	AHR act 115.9 | AHR act confirm 88.6 | PXR counter 15.2
Cc1ccc(C2NC(=O)c3ccccc3N2)s1 (centres undefined)	AHR act 99.8 | AHR act confirm 90.5 | PXR counter 19.0
Cn1ccnc1SCc1nc2c(cnn2-c2ccccc2)c(=O)[nH]1	AHR act 82 | AHR act confirm 85 | PXR counter 16
CCOc1ncccc1C(=O)Nc1ccc(Cl)cc1	AHR act 117 | AHR act confirm 122 | PXR counter 19
COc1ccccc1C(=O)Nc1ccnn1C1CCN(CCCc2ccccc2)CC1	none
O=C1c2cccc3cccc(c23)C(=O)N1CCN1CCN(CC(O)COc2ccccc2)CC1 (centres undefined)	AHR act 87 | AHR act confirm 59 | PXR counter 16
COc1cc(CNc2ncnc3c2ncn3[C@H]2CN(CCN3CCOCC3)C[C@@H](CO)O2)cc(OC)c1OC	none (no result: PfM18AAP inh, HDAC3 inh, CTSL1 counter, AHR act)
Cc1cc2nc(C3CCCCC3)c(Cc3cccc(Cl)c3)n2c(C)c1Br	none (no result: PfM18AAP inh, HDAC3 inh, CTSL1 counter, FXN GAA850 act, AHR act)
Cc1cnc(CNc2nc3cc(-c4ccccc4C)sc3c(=O)n2C)cn1	none (no result: PfM18AAP inh, HDAC3 inh, CTSL1 counter, AHR act)
NNc1nc(-c2ccccc2)cc(-c2ccccc2)n1	none
Cn1c(=O)[nH]c(=O)c2[nH]c(CO)nc21	none (no result: PfM18AAP inh, HDAC3 inh, CTSL1 counter, AHR act)
O=C(COC(=O)CC1CCCC1)Nc1cc2c(cc1Cl)C(=O)c1ccccc1C2=O	AHR act 117 | AHR act confirm 139 | PXR counter 16
CCCn1c(NC(=S)Nc2ccccc2)nc2ccccc21	AHR act 82.7 | AHR act confirm 75.2 | PXR counter 10.5
CCCCCCc1c(C)c2ccc(OCC(=O)N3CCC[C@H]3C(=O)O)c(C)c2oc1=O	none
CN(CCO)c1c2c(nc3cc(-c4cccc(F)c4)nn13)CCCC2	AHR act 89 | AHR act confirm 92 | PXR counter 64
COc1ccc(C(C)C)cc1-c1cncc(NC(C)=O)n1	none (no result: PfM18AAP inh, HDAC3 inh, CTSL1 counter, AHR act)
CCOc1ccc(/C=N/n2cc(-c3ccccc3)[nH]c2=S)cc1	PfM18AAP inh 54, AHR act 84 | AHR act confirm 108
N#C/C(=C/c1cccs1)c1nc2ccccc2[nH]1	AHR act 117 | AHR act confirm 125 | PXR counter 22

Screening results (PubChem BioAssay)
